Laboratory results taken from publication PMC8926318 (Iranian Journal of Biotechnology, 2021).

Legend:
human colorectal cells = conditions: cited from earlier work
human fibrosarcoma cells = conditions: by inducing apoptosis; cited from earlier work
[1] = tested on: HepG2 (human liver cancer cell line); assay: MTT cell viability assay, HepG2; type: cell-based; conditions: HepG2 cells, 48 h, only at the highest concentration (1000 µM); for inhibitory activity compared with ciprofloxacin (in words): Fig. 3; for viability inhibition compared with the triazole compound (in words): Fig. 5
In short: (§1)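 Cells kept in RPMI1640 with 10% FBS, penicillin and streptomycin (100 µg.mL-1 each) at 37 °C, 5% CO2. Plated at 10⁴ cells/well for 24 h, then given test compound at 10, 100 or 1000 µM for 48 h. MTT (5 mg.mL-1 in PBS) added for 4 h at 37 °C. Formazan dissolved in DMSO for 20 min, read at 570 nm. At least triplicate; one-way ANOVA with Tukey post hoc.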

[2] = tested on: LNCaP (human prostatic carcinoma cell line); assay: MTT cell viability assay, LNCaP; type: cell-based; conditions: LNCaP cells, 48 h, 1000 µM, p<0.01
In short: as §1

For LSGNK [C1], the “anti-proliferative activity (in words)” value (human colorectal cells) is listed as “anti-proliferative agent”.
For YIGSR [C2], the “effect on tumor growth and metastasis (in words)” value (human fibrosarcoma cells) is given as “inhibitory effect on tumor growth and metastasis”.
In the case of ciprofloxacin-LSGNK [Cipro-C1], the “inhibitory activity compared with ciprofloxacin (in words)” value [1] is reported as “more inhibitory activity”.
For ciprofloxacin-YIGSR [Cipro-C2], the “inhibitory activity compared with ciprofloxacin (in words)” value [1] was “more inhibitory activity”.
With triazole-LSGNK [triazole-C1] the “viability inhibition compared with the triazole compound (in words)” value [1] was “noticeable viable inhibition”.
For triazole-YIGSR [triazole-C2], the “viability inhibition compared with the triazole compound (in words)” value [1] was “noticeable viable inhibition” and the “toxicity compared with unconjugated congener (in words)” value [2] was “more significant”.
